Reference: ChEMBL document CHEMBL1154674, “Synthesis and evaluation of three 18F-labeled aminophenylbenzothiazoles as amyloid imaging agents” (J Med Chem, 2009)
Values belong to the compound of their own block, whether it stands above or below them.

What was measured:
Type in all cases: ADME, organism-based, Macaca mulatta
[1] = Drug level in normal rhesus monkey frontal cortex assessed as standard uptake value at 81.2 MBq, iv after 10 mins by microPET; conditions: in vivo
How it was run: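 Single normal rhesus monkey; each tracer given iv via the vena saphena, with 1 day between tracer injections. Dynamic μPET ran 180 min (5×60 s, 5×120 s, 9×300 s, 12×600 s). Images were reconstructed by filtered back projection with a RAMP filter. Regional time-activity curves were expressed as SUV.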

[2] = Drug level in normal rhesus monkey frontal cortex assessed as standard uptake value at 81.2 MBq, iv after 52.5 mins by microPET; conditions: in vivo, 0.875 h
[3] = Drug level in normal rhesus monkey parietal cortex assessed as standard uptake value at 81.2 MBq, iv after 0.5 mins by microPET; conditions: in vivo
[4] = Drug level in normal rhesus monkey white matter assessed as standard uptake value at 81.2 MBq, iv after 3.5 mins by microPET; conditions: in vivo
[5] = Drug level in normal rhesus monkey parietal cortex assessed as standard uptake value at 81.2 MBq, iv after 32.5 mins by microPET; conditions: in vivo
[6] = Drug level in normal rhesus monkey cerebellum assessed as standard uptake value at 96.3 MBq, iv after 0.5 mins by microPET; conditions: in vivo
How it was run: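 One normal rhesus monkey, each tracer given iv via the vena saphena (81.2, 96.3 or 109.4 MBq), with 1 day between tracer injections. Dynamic brain μPET over 180 min used frames of 5 × 60 s, 5 × 120 s, 9 × 300 s and 12 × 600 s. Images were reconstructed by filtered back projection with a RAMP filter. Regional time-activity curves were expressed as SUV.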

[7] = Drug level in normal rhesus monkey thalamus assessed as standard uptake value at 96.3 MBq, iv after 12 mins by microPET; conditions: in vivo, 0.2 h
[8] = Drug level in normal rhesus monkey frontal cortex assessed as standard uptake value at 96.3 MBq, iv after 175 mins by microPET; conditions: in vivo
[9] = Drug level in normal rhesus monkey thalamus assessed as standard uptake value at 96.3 MBq, iv after 65 mins by microPET; conditions: in vivo
[10] = Drug level in normal rhesus monkey parietal cortex assessed as standard uptake value at 96.3 MBq, iv after 115 mins by microPET; conditions: in vivo
[11] = Drug level in normal rhesus monkey white matter assessed as standard uptake value at 96.3 MBq, iv after 47.5 mins by microPET; conditions: in vivo
[12] = Drug level in normal rhesus monkey parietal cortex assessed as standard uptake value at 96.3 MBq, iv after 32.5 mins by microPET; conditions: in vivo
[13] = Drug level in normal rhesus monkey thalamus assessed as standard uptake value at 96.3 MBq, iv after 165 mins by microPET; conditions: in vivo, 2.75 h
[14] = Drug level in normal rhesus monkey white matter assessed as standard uptake value at 96.3 MBq, iv after 57.5 mins by microPET; conditions: in vivo
[15] = Drug level in normal rhesus monkey pons assessed as standard uptake value at 96.3 MBq, iv after 65 mins by microPET; conditions: in vivo
[16] = Drug level in normal rhesus monkey frontal cortex assessed as standard uptake value at 96.3 MBq, iv after 42.5 mins by microPET; conditions: in vivo
[17] = Drug level in normal rhesus monkey thalamus assessed as standard uptake value at 96.3 MBq, iv after 1.5 mins by microPET; conditions: in vivo, 0.025 h
[18] = Drug level in normal rhesus monkey cerebellum assessed as standard uptake value at 109.4 MBq, iv after 52.5 mins by microPET; conditions: in vivo, 0.875 h
How it was run: (§1)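 One normal rhesus monkey received each tracer via the vena saphena, with 1 day between injections. Dynamic μPET ran 180 min for 18F tracers (5×60 s, 5×120 s, 9×300 s, 12×600 s) and 90 min for the 11C tracer (5×60 s, 5×120 s, 9×300 s, 3×600 s). Filtered back-projection reconstruction (RAMP filter) was used. Time-activity curves were drawn to give regional SUV.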

[19] = Drug level in normal rhesus monkey parietal cortex assessed as standard uptake value at 109.4 MBq, iv after 111 mins by microPET; conditions: in vivo
[20] = Drug level in normal rhesus monkey white matter assessed as standard uptake value at 109.4 MBq, iv after 75 mins by microPET; conditions: in vivo, 1.25 h
[21] = Drug level in normal rhesus monkey thalamus assessed as standard uptake value at 109.4 MBq, iv after 9.5 mins by microPET; conditions: in vivo
[22] = Drug level in normal rhesus monkey pons assessed as standard uptake value at 109.4 MBq, iv after 6.5 mins by microPET; conditions: in vivo
[23] = Drug level in normal rhesus monkey thalamus assessed as standard uptake value at 152.9 MBq, iv after 22.5 mins by microPET; conditions: in vivo, 0.375 h
[24] = Drug level in normal rhesus monkey thalamus assessed as standard uptake value at 152.9 MBq, iv after 65 mins by microPET; conditions: in vivo
[25] = Drug level in normal rhesus monkey white matter assessed as standard uptake value at 152.9 MBq, iv after 37.5 mins by microPET; conditions: in vivo, 0.625 h
[26] = Drug level in normal rhesus monkey thalamus assessed as standard uptake value at 152.9 MBq, iv after 37.5 mins by microPET; conditions: in vivo, 0.625 h
[27] = Drug level in normal rhesus monkey pons assessed as standard uptake value at 152.9 MBq, iv after 6 mins by microPET; conditions: in vivo, 0.1 h
[28] = Drug level in normal rhesus monkey frontal cortex assessed as standard uptake value at 152.9 MBq, iv after 37.5 mins by microPET; conditions: in vivo, 0.625 h
How it was run: (§2)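 Single normal rhesus monkey; tracer given iv via the vena saphena, 1 day apart from the other tracer injections. Dynamic μPET ran 90 min (5×60 s, 5×120 s, 9×300 s, 3×600 s). Images were reconstructed by filtered back projection with a RAMP filter. Regional time-activity curves were expressed as SUV.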

[29] = Drug level in normal rhesus monkey pons assessed as standard uptake value at 152.9 MBq, iv after 8 mins by microPET; conditions: in vivo
[30] = Drug level in normal rhesus monkey cerebellum assessed as standard uptake value at 152.9 MBq, iv after 52.5 mins by microPET; conditions: in vivo, 0.875 h; how it was run: as §1
[31] = Drug level in normal rhesus monkey frontal cortex assessed as standard uptake value at 152.9 MBq, iv after 4.5 mins by microPET; conditions: in vivo, 0.075 h; how it was run: as §2
[32] = Drug level in normal rhesus monkey frontal cortex assessed as standard uptake value at 152.9 MBq, iv after 1.5 mins by microPET; conditions: in vivo, 0.025 h
How it was run: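 One normal rhesus monkey, tracer given iv via the vena saphena (152.9 MBq), with at least 1 day between tracer injections. Dynamic brain μPET over 90 min used frames of 5 × 60 s, 5 × 120 s, 9 × 300 s and 3 × 600 s. Images were reconstructed by filtered back projection with a RAMP filter. Regional time-activity curves were expressed as SUV.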

[33] = Drug level in normal rhesus monkey cerebellum assessed as standard uptake value at 152.9 MBq, iv after 32.5 mins by microPET; conditions: in vivo; how it was run: as §2
[34] = Drug level in normal rhesus monkey parietal cortex assessed as standard uptake value at 152.9 MBq, iv after 4.5 mins by microPET; conditions: in vivo, 0.075 h

SUV [1]: 5.813 | SUV [2]: 5.321 | SUV [3]: 0.924 | SUV [4]: 3.019 | SUV [5]: 4.094
Compound: CNc1ccc2nc(-c3ccc([18F])cc3)sc2c1

SUV [6]: 0.54 | SUV [7]: 2.38 | SUV [8]: 1.49 | SUV [9]: 2.21 | SUV [10]: 1.3 | SUV [11]: 1.37 | SUV [12]: 1.9 | SUV [13]: 1.86 | SUV [14]: 1.37 | SUV [15]: 1.83 | SUV [16]: 1.96 | SUV [17]: 1.55
Compound: CN(C)c1ccc2nc(-c3ccc([18F])cc3)sc2c1

SUV [18]: 3.38 | SUV [19]: 3.59 | SUV [20]: 3.63 | SUV [21]: 5.36 | SUV [22]: 4.08
Compound: Nc1ccc2nc(-c3ccc([18F])cc3)sc2c1

SUV [23]: 1.903 | SUV [24]: 0.85 | SUV [25]: 1.095 | SUV [26]: 1.364 | SUV [27]: 2.044 | SUV [28]: 0.912 | SUV [29]: 2.153 | SUV [30]: 0.813 | SUV [31]: 2.11 | SUV [32]: 0.478 | SUV [33]: 1.143 | SUV [34]: 1.925
Compound: [11CH3]Nc1ccc(-c2nc3ccc(O)cc3s2)cc1 [PITTSBURGH COMPOUND B]
